Experimental data as given in ChEMBL document CHEMBL3596119, “Synthesis and biological characterization of a promising F-18 PET tracer for vesicular acetylcholine transporter” (Bioorg Med Chem, 2015).

Experiments:
Rattus norvegicus [1] = assay: Biodistribution in Sprague-Dawley rat fat at 2.2 MBq/120 uL, iv after 60 mins by gamma counting; assay type: ADME, organism-based, Adipose tissue; conditions: in vivo, 1 h
Procedure, shortened: (§1)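 Adult male SD rats, isoflurane (2-3%)/oxygen anesthesia, tail-vein injection of ~2.2 MBq/120 μL tracer in 10% ethanol in saline; euthanized under anesthesia at the stated time (n = 4 per time point). Brain dissected into regions, remainder kept for total brain; organs, blood, bone collected and weighed, gamma-counted against a standard dilution of injectate; %ID/g calculated.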

Pancreas [2] = assay: Biodistribution in Sprague-Dawley rat pancreas at 2.2 MBq/120 uL, iv after 60 mins by gamma counting; assay type: ADME, organism-based; conditions: in vivo, 1 h; procedure, shortened: as §1
Liver [3] = assay: Biodistribution in Sprague-Dawley rat liver at 2.2 MBq/120 uL, iv after 60 mins by gamma counting; assay type: ADME, organism-based; conditions: in vivo, 1 h; procedure, shortened: as §1
Bone [4] = assay: Biodistribution in Sprague-Dawley rat bone at 2.2 MBq/120 uL, iv after 60 mins by gamma counting; assay type: ADME, organism-based, Bone element; conditions: in vivo, 1 h; procedure, shortened: as §1
Rattus norvegicus [5] = assay: Biodistribution in Sprague-Dawley rat total brain at 2.2 MBq/120 uL, iv after 60 mins by gamma counting; assay type: ADME, organism-based; conditions: in vivo, 1 h
Procedure, shortened: (§2)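 Injected by tail vein in 10% ethanol in saline into adult male SD rats under 2-3% isoflurane/oxygen anesthesia. Rats were killed under anesthesia, n = 4 per time point. Total brain and other tissues were weighed and gamma-counted against a standard dilution of the injectate. Values are %ID/g.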

Blood [6] = assay: Biodistribution in Sprague-Dawley rat blood at 2.2 MBq/120 uL, iv after 120 mins by gamma counting; assay type: ADME, organism-based; conditions: in vivo, 2 h; procedure, shortened: as §1
Heart [7] = assay: Biodistribution in Sprague-Dawley rat heart at 2.2 MBq/120 uL, iv after 120 mins by gamma counting; assay type: ADME, organism-based; conditions: in vivo, 2 h; procedure, shortened: as §1
Lung [8] = assay: Biodistribution in Sprague-Dawley rat lung at 2.2 MBq/120 uL, iv after 120 mins by gamma counting; assay type: ADME, organism-based; conditions: in vivo, 2 h; procedure, shortened: as §1
Muscle tissue [9] = assay: Biodistribution in Sprague-Dawley rat muscle at 2.2 MBq/120 uL, iv after 120 mins by gamma counting; assay type: ADME, organism-based; conditions: in vivo, 2 h; procedure, shortened: as §1
Rattus norvegicus [10] = assay: Biodistribution in Sprague-Dawley rat fat at 2.2 MBq/120 uL, iv after 120 mins by gamma counting; assay type: ADME, organism-based, Adipose tissue; conditions: in vivo, 2 h; procedure, shortened: as §1
Pancreas [11] = assay: Biodistribution in Sprague-Dawley rat pancreas at 2.2 MBq/120 uL, iv after 120 mins by gamma counting; assay type: ADME, organism-based; conditions: in vivo, 2 h; procedure, shortened: as §1
Spleen [12] = assay: Biodistribution in Sprague-Dawley rat spleen at 2.2 MBq/120 uL, iv after 120 mins by gamma counting; assay type: ADME, organism-based; conditions: in vivo, 2 h; procedure, shortened: as §1
Kidney [13] = assay: Biodistribution in Sprague-Dawley rat kidney at 2.2 MBq/120 uL, iv after 120 mins by gamma counting; assay type: ADME, organism-based; conditions: in vivo, 2 h; procedure, shortened: as §1
Liver [14] = assay: Biodistribution in Sprague-Dawley rat liver at 2.2 MBq/120 uL, iv after 120 mins by gamma counting; assay type: ADME, organism-based; conditions: in vivo, 2 h; procedure, shortened: as §1
Bone [15] = assay: Biodistribution in Sprague-Dawley rat bone at 2.2 MBq/120 uL, iv after 120 mins by gamma counting; assay type: ADME, organism-based, Bone element; conditions: in vivo, 2 h; procedure, shortened: as §1
Rattus norvegicus [16] = assay: Biodistribution in Sprague-Dawley rat total brain at 2.2 MBq/120 uL, iv after 120 mins by gamma counting; assay type: ADME, organism-based; conditions: in vivo, 2 h; procedure, shortened: as §1
Rattus norvegicus [17] = assay: Biodistribution in Sprague-Dawley rat brain stem at 2.2 MBq/120 uL, iv after 5 mins by gamma counting; assay type: ADME, organism-based; conditions: in vivo; procedure, shortened: as §1
Hippocampus = assay: Biodistribution in Sprague-Dawley rat hippocampus at 2.2 MBq/120 uL, iv after 5 mins by gamma counting; assay type: ADME, organism-based; conditions: in vivo; procedure, shortened: as §1
Striatum [18] = assay: Biodistribution in Sprague-Dawley rat striatum at 2.2 MBq/120 uL, iv after 30 mins by gamma counting; assay type: ADME, organism-based; conditions: in vivo, 0.5 h; procedure, shortened: as §1
Striatum [19] = assay: Biodistribution in Sprague-Dawley rat striatum at 2.2 MBq/120 uL, iv after 60 mins by gamma counting; assay type: ADME, organism-based; conditions: in vivo, 1 h; procedure, shortened: as §1
[20] = Drug uptake in cynomolgus monkey striatum at 296 to 410 MBq administered via venous catheter after 120 mins by microPET imaging in presence of 0.25 mg/kg (-)-vesamicol; assay type: ADME, organism-based, Macaca fascicularis; conditions: in vivo, 2 h
Procedure, shortened: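 Blocking scan: (-)-vesamicol 0.25 mg/kg was given through the venous catheter 5 min before the tracer (296–410 MBq). The monkey was under isoflurane anesthesia. A 2 h dynamic microPET scan followed, and striatal and cerebellar time-activity curves were generated.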

Plasma [21] = assay: Metabolic stability in monkey plasma assessed as radioactivity at 15 to 106 MBq after 5 to 60 mins by HPLC analysis; assay type: ADME, cell-free, Macaca mulatta; conditions: rhesus monkey
Plasma [22] = assay: Retention time in monkey plasma assessed as radioactivity at 15 to 106 MBq after 5 to 60 mins by HPLC analysis; assay type: ADME, cell-free, Macaca mulatta; conditions: rhesus monkey
Plasma [23] = assay: Drug metabolism in Sprague-Dawley rat plasma assessed as radioactivity at 15 to 106 MBq, iv after 5 to 60 mins by HPLC analysis; assay type: ADME, organism-based
Striatum [24] = assay: Ex-vivo drug uptake in Sprague-Dawley rat striatum at 63 MBq, iv after 60 mins by autoradiography; assay type: ADME, organism-based; conditions: 1 h
Procedure, shortened: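 One adult male SD rat received ~63.0 MBq by tail vein under anesthesia and was killed at 60 min. The brain was snap-frozen and cut into 100 μm horizontal sections. Sections were exposed to film for 12 h at -80 °C. Striatum-to-cerebellum ratio was quantified over 30 slices.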

Lung [25] = assay: Biodistribution in Sprague-Dawley rat lung at 2.2 MBq/120 uL, iv after 5 mins by gamma counting; assay type: ADME, organism-based; conditions: in vivo; procedure, shortened: as §1
Rattus norvegicus [26] = assay: Biodistribution in Sprague-Dawley rat fat at 2.2 MBq/120 uL, iv after 5 mins by gamma counting; assay type: ADME, organism-based, Adipose tissue; conditions: in vivo; procedure, shortened: as §1
Spleen [27] = assay: Biodistribution in Sprague-Dawley rat spleen at 2.2 MBq/120 uL, iv after 5 mins by gamma counting; assay type: ADME, organism-based; conditions: in vivo; procedure, shortened: as §1
Liver [28] = assay: Biodistribution in Sprague-Dawley rat liver at 2.2 MBq/120 uL, iv after 5 mins by gamma counting; assay type: ADME, organism-based; conditions: in vivo; procedure, shortened: as §1
Bone [29] = assay: Biodistribution in Sprague-Dawley rat bone at 2.2 MBq/120 uL, iv after 5 mins by gamma counting; assay type: ADME, organism-based, Bone element; conditions: in vivo; procedure, shortened: as §1
Blood [30] = assay: Biodistribution in Sprague-Dawley rat blood at 2.2 MBq/120 uL, iv after 30 mins by gamma counting; assay type: ADME, organism-based; conditions: in vivo, 0.5 h; procedure, shortened: as §1
Heart [31] = assay: Biodistribution in Sprague-Dawley rat heart at 2.2 MBq/120 uL, iv after 30 mins by gamma counting; assay type: ADME, organism-based; conditions: in vivo, 0.5 h; procedure, shortened: as §1
Muscle tissue [32] = assay: Biodistribution in Sprague-Dawley rat muscle at 2.2 MBq/120 uL, iv after 30 mins by gamma counting; assay type: ADME, organism-based; conditions: in vivo, 0.5 h; procedure, shortened: as §1
Rattus norvegicus [33] = assay: Biodistribution in Sprague-Dawley rat fat at 2.2 MBq/120 uL, iv after 30 mins by gamma counting; assay type: ADME, organism-based, Adipose tissue; conditions: in vivo, 0.5 h; procedure, shortened: as §1
Spleen [34] = assay: Biodistribution in Sprague-Dawley rat spleen at 2.2 MBq/120 uL, iv after 30 mins by gamma counting; assay type: ADME, organism-based; conditions: in vivo, 0.5 h; procedure, shortened: as §1
Kidney [35] = assay: Biodistribution in Sprague-Dawley rat kidney at 2.2 MBq/120 uL, iv after 30 mins by gamma counting; assay type: ADME, organism-based; conditions: in vivo, 0.5 h; procedure, shortened: as §1
Liver [36] = assay: Biodistribution in Sprague-Dawley rat liver at 2.2 MBq/120 uL, iv after 30 mins by gamma counting; assay type: ADME, organism-based; conditions: in vivo, 0.5 h; procedure, shortened: as §1
Rattus norvegicus [37] = assay: Biodistribution in Sprague-Dawley rat total brain at 2.2 MBq/120 uL, iv after 30 mins by gamma counting; assay type: ADME, organism-based; conditions: in vivo, 0.5 h; procedure, shortened: as §2
Blood [38] = assay: Biodistribution in Sprague-Dawley rat blood at 2.2 MBq/120 uL, iv after 60 mins by gamma counting; assay type: ADME, organism-based; conditions: in vivo, 1 h; procedure, shortened: as §1
Heart [39] = assay: Biodistribution in Sprague-Dawley rat heart at 2.2 MBq/120 uL, iv after 60 mins by gamma counting; assay type: ADME, organism-based; conditions: in vivo, 1 h; procedure, shortened: as §1

O=C(c1ccc(F)cc1)C1CCN(C2Cc3c(cccc3OCC[18F])CC2O)CC1 (single isomer, unassigned; (-))
Drug uptake (Rattus norvegicus [1]): 0.548 % ID/g | Drug uptake (Pancreas [2]): 1.324 % ID/g | Drug uptake (Liver [3]): 0.456 % ID/g | Drug uptake (Bone [4]): 0.403 % ID/g | Drug uptake (Rattus norvegicus [5]): 0.425 % ID/g | Drug uptake (Blood [6]): 0.356 % ID/g | Drug uptake (Heart [7]): 0.336 % ID/g | Drug uptake (Lung [8]): 0.551 % ID/g | Drug uptake (Muscle tissue [9]): 0.235 % ID/g | Drug uptake (Rattus norvegicus [10]): 0.56 % ID/g | Drug uptake (Pancreas [11]): 0.819 % ID/g | Drug uptake (Spleen [12]): 0.376 % ID/g | Drug uptake (Kidney [13]): 0.489 % ID/g | Drug uptake (Liver [14]): 0.382 % ID/g | Drug uptake (Bone [15]): 0.537 % ID/g | Drug uptake (Rattus norvegicus [16]): 0.409 % ID/g | Drug uptake (Rattus norvegicus [17]): 0.683 % ID/g | Drug uptake (Hippocampus): 0.645 % ID/g | Drug uptake (Striatum [18]): 0.886 % ID/g | Drug uptake (Striatum [19]): 0.819 % ID/g | Drug uptake [20]: Not Active | Stability (Plasma [21]): 76% | Retention_time (Plasma [22]): 9 min | Drug metabolism (Plasma [23]): metabolite_detected | Drug uptake (Striatum [24]): Active | Drug uptake (Lung [25]): 2.255 % ID/g | Drug uptake (Rattus norvegicus [26]): 0.144 % ID/g | Drug uptake (Spleen [27]): 1.265 % ID/g | Drug uptake (Liver [28]): 1.065 % ID/g | Drug uptake (Bone [29]): 0.426 % ID/g | Drug uptake (Blood [30]): 0.27 % ID/g | Drug uptake (Heart [31]): 0.39 % ID/g | Drug uptake (Muscle tissue [32]): 0.258 % ID/g | Drug uptake (Rattus norvegicus [33]): 0.324 % ID/g | Drug uptake (Spleen [34]): 0.685 % ID/g | Drug uptake (Kidney [35]): 0.883 % ID/g | Drug uptake (Liver [36]): 0.523 % ID/g | Drug uptake (Rattus norvegicus [37]): 0.482 % ID/g | Drug uptake (Blood [38]): 0.338 % ID/g | Drug uptake (Heart [39]): 0.357 % ID/g
